# Data as given in ChEMBL document CHEMBL4689842, “EUbOPEN Chemogenomics Library wave 1” (2021).
# Where “and” joins values, the source holds several entries; their conditions need not be identical. Equal values may be shown once.
# Tested on: U2OS
# Test: Multiplex assay against U2OS
# Type: toxicity, cell-based
# Settings: human
# Outline: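 Cells were classed with CellPathfinder machine-learning gating, first as Hoechst high-intensity objects or normal cells, then (normal cells) as healthy, pyknosed or fragmented nuclei, and finally (pyknosed cells) as mitotic or apoptotic. Staining of live cells at seeding used Hoechst33342, BioTracker Green Microtubule Cytoskeleton Dye, MitoTracker Red and Annexin V Alexa Fluor 680, with imaging on a CQ1 microscope at 37°C and 5% CO2 after compound addition. Tubulin, mitochondrial-mass and membrane-permeability phenotypes are per cents of healthy-nucleus cells.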
# [1] = 12 h, 1 µM, compound concentration 1 uM, replicate 1
# [2] = 12 h, 1 µM, compound concentration 1 uM, replicate 2
# [3] = 12 h, 10 µM, compound concentration 10 uM, replicate 1
# [4] = 12 h, 10 µM, compound concentration 10 uM, replicate 2
# [5] = 24 h, 1 µM, compound concentration 1 uM, replicate 1
# [6] = 24 h, 1 µM, compound concentration 1 uM, replicate 2
# [7] = 24 h, 10 µM, compound concentration 10 uM, replicate 1
# [8] = 24 h, 10 µM, compound concentration 10 uM, replicate 2
# [9] = 48 h, 10 µM, compound concentration 10 uM, replicate 1
# [10] = 48 h, 10 µM, compound concentration 10 uM, replicate 2
structure (smiles),measurement,setting,value
NC(=O)Nc1cc(-c2cccc(F)c2)sc1C(=O)N[C@H]1CCCNC1 [AZD-7762],Population Apoptotic (%),[1],25%
same,Population Fragmented Nuclei (%),[1],7%
same,Population Hoechst High Intensity Objects (%),[1],3%
same,Population Membrane Permeable-Phenotype (%),[1],9%
same,Population Mitochondria Different-Phenotype (%),[1],17%
same,Population Mitotic Cells (%),[1],75%
same,Population Normal (%),[1],96%
same,Population Pyknosed Nuclei (%),[1],10%
same,Total Cell Count,[1],157
same,Population Apoptotic (%),[2],0%
same,Population Fragmented Nuclei (%),[2],8%
same,Population Healthy Nuclei (%),[2],81%
same,Population Hoechst High Intensity Objects (%),[2],15%
same,Population Membrane Permeable-Phenotype (%),[2],13%
same,Population Mitochondria Different-Phenotype (%),[2],10%
same,Population Mitotic Cells (%),[2],100%
same,Population Normal (%),[2],84%
same,Population Pyknosed Nuclei (%),[2],9%
same,Population Tubulin-Different-Phenotype (%),[2],26%
same,Total Cell Count,[2],110
same,Population Apoptotic (%),[3],25% and 43%
same,Population Fragmented Nuclei (%),[3],28%
same,Population Healthy Nuclei (%),[3],28% and 20%
same,Population Hoechst High Intensity Objects (%),[3],3% and 12%
same,Population Membrane Permeable-Phenotype (%),[3],19% and 8%
same,Population Mitochondria Different-Phenotype (%),[3],15% and 20%
same,Population Mitotic Cells (%),[3],74% and 56%
same,Population Normal (%),[3],96% and 87%
same,Population Pyknosed Nuclei (%),[3],49% and 50%
same,Population Tubulin-Different-Phenotype (%),[3],17% and 11%
same,Total Cell Count,[3],189 and 194
same,Population Apoptotic (%),[4],46% and 22%
same,Population Fragmented Nuclei (%),[4],22% and 25%
same,Population Healthy Nuclei (%),[4],25% and 32%
same,Population Hoechst High Intensity Objects (%),[4],5% and 11%
same,Population Membrane Permeable-Phenotype (%),[4],21% and 20%
same,Population Mitotic Cells (%),[4],53% and 77%
same,Population Normal (%),[4],94% and 88%
same,Population Pyknosed Nuclei (%),[4],52% and 41%
same,Total Cell Count,[4],79 and 84
same,Population Apoptotic (%),[5],40%
same,Population Fragmented Nuclei (%),[5],15%
same,Population Healthy Nuclei (%),[5],52%
same,Population Hoechst High Intensity Objects (%),[5],6%
same,Population Membrane Permeable-Phenotype (%),[5],16%
same,Population Mitochondria Different-Phenotype (%),[5],21%
same,Population Mitotic Cells (%),[5],60%
same,Population Normal (%),[5],93%
same,Population Pyknosed Nuclei (%),[5],32%
same,Population Tubulin-Different-Phenotype (%),[5],35%
same,Total Cell Count,[5],150
same,Population Apoptotic (%),[6],37%
same,Population Fragmented Nuclei (%),[6],7%
same,Population Healthy Nuclei (%),[6],51%
same,Population Hoechst High Intensity Objects (%),[6],18%
same,Population Membrane Permeable-Phenotype (%),[6],7%
same,Population Mitotic Cells (%),[6],62%
same,Population Normal (%),[6],81%
same,Population Pyknosed Nuclei (%),[6],40%
same,Population Tubulin-Different-Phenotype (%),[6],34%
same,Total Cell Count,[6],97
same,Population Apoptotic (%),[7],81% and 85%
same,Population Healthy Nuclei (%),[7],7%
same,Population Hoechst High Intensity Objects (%),[7],9% and 10%
same,Population Mitochondria Different-Phenotype (%),[7],46% and 78%
same,Population Mitotic Cells (%),[7],18% and 14%
same,Population Normal (%),[7],90% and 89%
same,Population Pyknosed Nuclei (%),[7],47% and 70%
same,Total Cell Count,[7],185 and 189
same,Population Apoptotic (%),[8],92% and 70%
same,Population Fragmented Nuclei (%),[8],16% and 21%
same,Population Healthy Nuclei (%),[8],16% and 18%
same,Population Hoechst High Intensity Objects (%),[8],20% and 11%
same,Population Membrane Permeable-Phenotype (%),[8],100% and 64%
same,Population Mitochondria Different-Phenotype (%),[8],80% and 57%
same,Population Normal (%),[8],80% and 88%
same,Population Pyknosed Nuclei (%),[8],66% and 59%
same,Population Tubulin-Different-Phenotype (%),[8],90% and 64%
same,Total Cell Count,[8],75 and 84
same,Population Apoptotic (%),[9],95%
same,Population Fragmented Nuclei (%),[9],38%
same,Population Healthy Nuclei (%),[9],1%
same,Population Hoechst High Intensity Objects (%),[9],15%
same,Population Membrane Permeable-Phenotype (%),[9],0%
same,Population Mitochondria Different-Phenotype (%),[9],33%
same,Population Mitotic Cells (%),[9],4%
same,Population Normal (%),[9],84%
same,Population Pyknosed Nuclei (%),[9],59%
same,Population Tubulin-Different-Phenotype (%),[9],33%
same,Total Cell Count,[9],188
same,Population Apoptotic (%),[10],100%
same,Population Fragmented Nuclei (%),[10],16%
same,Population Healthy Nuclei (%),[10],44%
same,Population Hoechst High Intensity Objects (%),[10],21%
same,Population Membrane Permeable-Phenotype (%),[10],100%
same,Population Mitochondria Different-Phenotype (%),[10],92%
same,Population Mitotic Cells (%),[10],0%
same,Population Normal (%),[10],78%
same,Population Pyknosed Nuclei (%),[10],38%
same,Population Tubulin-Different-Phenotype (%),[10],96%
same,Total Cell Count,[10],75
